Experimental data collected from several papers.
Lines come from different studies, so protocols differ.
Target: Serine/threonine-protein kinase 16 (STK16, Homo sapiens, UniProt O75716)

C=CC(=O)N1CCC(C(=O)NCC(=O)N2CCN(c3nc(-c4cnc(N)nc4C(F)F)nc(N4CCOCC4)n3)CC2)CC1 gave a remaining binding of 92% (binding, competition with immobilised ligand; 1 µM).
O=C(N1CCS(=O)(=O)CC1)N1C[C@H](c2ccc(OC(F)(F)F)cc2)C[C@H](c2nc(C3CC3)no2)C1 gave a remaining binding of 100% (cell-free assay, competition with immobilised ligand; 1 µM).
The remaining binding of O=C(c1ccc(Nc2ncc(Cl)c(-c3ccc(Cl)s3)n2)cc1)N1CCC(N2CCCC2)CC1 is reported as 0.05% (binding, competition with immobilised ligand; 1 µM).
With CO[C@@H](C)c1c(Nc2ccc([C@H](N(C)C(=O)C3CCS(=O)(=O)CC3)C(F)(F)F)cc2)cnc2cc(Cl)nn12 the remaining binding was 75% (cell-free assay, competition with immobilised ligand; 1 µM).
With CN(C)c1nccc(-c2cnc3ncccn23)n1 the remaining binding was 92% (binding; 1 µM).
CNC(=O)[C@@H]1CC[C@@H](n2c(-c3ccc4cnccc4c3)nc3ccc(C(=O)NCc4cccc(C(N)=O)c4)cc32)C1 gave a remaining binding of 100% (binding, competition with immobilised ligand; 1 µM).
With CN(C)c1nccc(-c2cnn3ncccc23)n1 the remaining binding was 87% (binding; 1 µM).
For O=C(c1ccc(Nc2ncc(Cl)c(-c3cc4ccccc4s3)n2)cc1)N1CCC(N2CCCC2)CC1, the remaining binding was 5.6% (binding, competition with immobilised ligand; 1 µM).
For CCN1CCN(Cc2ccc(C(=O)Nc3ccc(C)c(Oc4ccc5c(c4)CC(=O)N5)c3)cc2C(F)(F)F)CC1, the remaining binding was 100% (binding, competition with immobilised ligand; 1 µM).
For O=C(NCCCN1CCOCC1)c1ccc(Nc2ncc(Cl)c(-c3ccc(Cl)s3)n2)cc1, the remaining binding was 1.1% (binding, competition with immobilised ligand; 1 µM).
The remaining binding of F[C@@H]1CCN(c2nccc(-c3cnn4ncccc34)n2)C1 is reported as 100% (binding; 1 µM).
With CCC(=O)N[C@@H]1CC[C@H](C(=O)N(C)c2ccc(-c3nc4ccccc4o3)cc2)C1 the remaining binding was 100% (cell-free assay, competition with immobilised ligand; 1 µM).
COc1cnc(Nc2cccc(S(N)(=O)=O)c2)nc1N1CCN(c2ccccc2)CC1 gave a remaining binding of 57% (binding, competition with immobilised ligand; 1 µM).
The remaining binding of O=C(Nc1c[nH]nc1C(=O)NC1CCNCC1)c1cc(F)cc(F)c1 is reported as 100% (binding, competition with immobilised ligand; 1 µM).
Cc1cc(C)c(-n2ccn3nc(-c4cccnc4)cc23)cc1NC(=O)c1cc(C#N)cc(S(F)(F)(F)(F)F)c1 gave a remaining binding of 64.3% (cell-free assay, competition with immobilised ligand; 0.1 µM).
With COc1ccnn2ncc(-c3ccnc(N(C)C)n3)c12 the remaining binding was 85% (binding; 1 µM).
For C[C@@H](c1ccc(-n2cnc3c(N)ncnc32)cc1)N1CCc2nn(C)c(Cc3ccccc3)c2C1=O, the remaining binding was 85% (binding, competition with immobilised ligand; 0.1 µM).
CCCCN(CCCC)C(=O)CN1C[C@H](c2cc(OC)c3c(c2)OCO3)[C@@H](C(=O)O)[C@@H]1CC(C)(C)CCC has a remaining binding of 100% (cell-free assay, competition with immobilised ligand; 1 µM).
With CN(CCCC(F)(F)F)c1nccc(-c2cnn3ncccc23)n1 the remaining binding was 79% (binding; 1 µM).
COc1cccc(CNC(=O)c2nc3scc(COCc4ccc(C(=O)O)cc4)c3c(=O)[nH]2)c1 gave a remaining binding of 87.2% (cell-free assay, competition with immobilised ligand; 1 µM).
For N[C@H]1CCN(c2nccc(-c3cnn4ncccc34)n2)C1, the remaining binding was 91% (binding; 1 µM).
